What was measured:
Hydrolytic stability = type: physicochemical
In short: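 Test compound stirred for 24 hours in buffers: pH 2.0 and pH 4.5 citrate, pH 6.5 and pH 7.4 phosphate-buffered saline, pH 8.0 sodium borate. Hydrolytic stability is expressed as percent test compound recovered at 24 h.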

[1] = High-throughput metabolic stability assay, human liver microsomes; type: in vitro ADME; conditions: predicted from in vitro metabolic stability
In short: (§1)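 Predicted hepatic metabolic clearance from a high-throughput metabolic stability assay. Systems: pooled human, rat or mouse liver microsomes, or freshly harvested rat hepatocytes. Output is predicted blood clearance (CLb) in L h−1 kg−1.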

[2] = High-throughput metabolic stability assay, rat liver microsomes; type: in vitro ADME; conditions: predicted from in vitro metabolic stability
In short: as §1

[3] = High-throughput metabolic stability assay, mouse liver microsomes; type: in vitro ADME; conditions: predicted from in vitro metabolic stability
In short: as §1

[4] = system: freshly harvested rat hepatocytes (rHep); assay: High-throughput metabolic stability assay, rat hepatocytes; type: in vitro ADME; conditions: predicted from in vitro metabolic stability
In short: as §1

[5] = Bidirectional Caco2 permeability assay; type: in vitro ADME; conditions: human, Caco-2
Caco2 = assay: Bidirectional Caco2 permeability assay; type: in vitro ADME; conditions: Caco2, P app B–A/P app A–B

Recovered test compound (hydrolytic stability) (Hydrolytic stability; all tested pH values (2.0–8.0), 24 hours with stirring): 100%
recovery at 24 h (Hydrolytic stability; citrate buffer, pH 2): 100%
recovery at 24 h (Hydrolytic stability; citrate buffer, pH 4.5): 100%
recovery at 24 h (Hydrolytic stability; phosphate-buffered saline, pH 6.5): 100%
recovery at 24 h (Hydrolytic stability; phosphate-buffered saline, pH 7.4): 100%
recovery at 24 h (Hydrolytic stability; sodium borate buffer, pH 8): 100%
CLb hLMs (predicted blood clearance) [1]: 0.67 mL/min/kg
CLb rLMs (predicted blood clearance) [2]: 50 mL/min/kg
CLb mLMs (predicted blood clearance) [3]: 18.3 mL/min/kg
CLb rHep (predicted blood clearance) [4]: 60 mL/min/kg
Papp A→B [5]: 37.8 ×10⁻⁶ cm/s
efflux ratio [5]: 0.59
efflux ratio (Caco2): no evidence of efflux
Compound: N=S(=O)(c1ccccc1)N1CCCCC1 (stereo not shown) [2 a, 1 ‐(S‐Phenylsulfonimidoyl)piperidine]
